# Data published in PubChem BioAssay.
# The source made the active and inactive calls.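 The calls were made as follows, unless noted: active = fluorescence slope higher than the sample average by over 3 SD (cut at about -0.22 in these data, passing the limit was not always enough); inactive = the rest.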
# Assays:
# [1] = inhibitors of TNFa-induced NFkB p65 translocation, primary screen, imaging, HUVEC, MLSMR starter and 10KST1 sets (AID 438;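 active = inhibition above 20% together with a positive visual image hit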;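 also: compound added about 3h40 before a 20 min TNFalpha stimulation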;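 as to inhibition: signal is the nuclear over cytoplasmic p65 intensity ratio per well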); conditions: HUVEC TNFa-induced p65 nuclear translocation; cell count: measured here: nuclei count (cytotoxicity indicator), at 2.08 µM; inhibition: at 2 µM, stronger effect = higher value, 0% TNFa-plus-vehicle, 100% no-TNFa wells
# [2] = endothelial E-selectin expression blockers – imaging, HUVEC, immunofluorescence, MLSMR starter and 10KST1 sets, primary screen (AID 487;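 active = visually confirmed hit in the image check and inhibition above 20%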;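 as to inhibition: signal is fraction of cell area covered by stained E-selectin grains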;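 as to nuclei count: 100% = median nuclei count of all wells on the same plate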); conditions: HUVEC TNFalpha-induced E-selectin immunofluorescence imaging, at 2 µM; inhibition: stronger effect = higher value; nuclei count: measured here: cell number, toxicity
# [3] = Primary imaging screen for DUSP6 inhibitors that restore phospho-Erk in transfected HeLa cells, chemical complementation (AID 609;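 active = compounds giving at least 50% inhibition in the cell-based MKP-3 phosphatase rescue imaging test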;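 as to inhibition: phospho-Erk level distribution per well compared with pooled transfected vehicle control wells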); conditions: HeLa MKP-3 transfected, phospho-Erk imaging KS statistic, at 10 µM, cells stimulated with TPA for 15 min
# [4] = molecular target: Dual specificity protein phosphatase 6 (Homo sapiens) (UniProt Q16828); test: as above; conditions: HeLa MKP-3 transfected, phospho-Erk imaging KS statistic; at 10 µM; stronger effect = higher value; cells stimulated with TPA for 15 min
# Dual specificity protein phosphatase 6 (Homo sapiens), sequence (Q16828 whole entry, looked up): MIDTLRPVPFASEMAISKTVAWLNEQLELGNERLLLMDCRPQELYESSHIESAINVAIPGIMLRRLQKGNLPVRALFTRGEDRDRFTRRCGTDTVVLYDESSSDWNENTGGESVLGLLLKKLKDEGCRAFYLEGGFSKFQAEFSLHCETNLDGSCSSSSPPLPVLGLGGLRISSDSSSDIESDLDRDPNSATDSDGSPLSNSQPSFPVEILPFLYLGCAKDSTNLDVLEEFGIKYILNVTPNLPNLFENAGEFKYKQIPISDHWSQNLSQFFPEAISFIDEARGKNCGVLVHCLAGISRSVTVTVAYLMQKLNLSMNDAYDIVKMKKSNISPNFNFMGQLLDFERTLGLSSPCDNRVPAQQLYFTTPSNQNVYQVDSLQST
# [5] = molecular target: Voltage-gated potassium channel subunit beta-2 (Rattus norvegicus) (UniProt P62483); test: inhibitors of rat Kvbeta2 reductase activity – biochemical, NADPH fluorescence, primary screen (AID 622); conditions: recombinant KvBeta, 4-cyanobenzaldehyde reduction, at 10 µM, stronger effect = higher value;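 also: slope of raw intensity against log time taken from 70 to 1610 s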
# Voltage-gated potassium channel subunit beta-2 (Rattus norvegicus), sequence (P62483 whole entry, looked up): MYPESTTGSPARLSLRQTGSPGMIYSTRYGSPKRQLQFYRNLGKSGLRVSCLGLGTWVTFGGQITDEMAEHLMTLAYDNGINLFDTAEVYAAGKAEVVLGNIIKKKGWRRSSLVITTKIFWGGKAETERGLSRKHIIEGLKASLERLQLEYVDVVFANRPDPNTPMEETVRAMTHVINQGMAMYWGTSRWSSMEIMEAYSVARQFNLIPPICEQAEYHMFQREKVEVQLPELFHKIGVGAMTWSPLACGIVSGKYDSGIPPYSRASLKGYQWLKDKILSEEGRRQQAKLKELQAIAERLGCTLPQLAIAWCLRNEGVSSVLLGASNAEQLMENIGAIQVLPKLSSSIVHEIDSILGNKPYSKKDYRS
# [6] = molecular target: Voltage-gated potassium channel subunit beta-2 (Rattus norvegicus) (UniProt P62483); test: enhancers of rat Kvbeta2 NADPH turnover – biochemical, NADPH fluorescence, primary screen (AID 623;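 active = NADPH fluorescence slope more negative than the mean of all samples by about 3 SD, 99.7% confidence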;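 also: fluorescence intensity change per second fitted from 20 to 320 s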); conditions: Recombinant KvBeta, NADPH fluorescence decrease slope, 10 min; at 10 µM; stronger effect = lower value
# [7] = molecular target: Muscarinic acetylcholine receptor M4 (Homo sapiens) (UniProt P08173); test: M4-linked GIRK flux change, two-sided – cell-based, HEK293 M4/GIRK, thallium flux, BTC-AM, M4 allosteric agonist project, primary screen (AID 625;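 active = fluorescence slope after compound addition differing from the mean of all tested samples at 99.7% confidence, mostly higher but some lower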;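 also: thallium influx through GIRK channels coupled to M4 in HEK293 cells with BTC-AM dye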); conditions: at 10 µM, actives lie on both sides
# Muscarinic acetylcholine receptor M4 (Homo sapiens), sequence (P08173 whole entry, looked up): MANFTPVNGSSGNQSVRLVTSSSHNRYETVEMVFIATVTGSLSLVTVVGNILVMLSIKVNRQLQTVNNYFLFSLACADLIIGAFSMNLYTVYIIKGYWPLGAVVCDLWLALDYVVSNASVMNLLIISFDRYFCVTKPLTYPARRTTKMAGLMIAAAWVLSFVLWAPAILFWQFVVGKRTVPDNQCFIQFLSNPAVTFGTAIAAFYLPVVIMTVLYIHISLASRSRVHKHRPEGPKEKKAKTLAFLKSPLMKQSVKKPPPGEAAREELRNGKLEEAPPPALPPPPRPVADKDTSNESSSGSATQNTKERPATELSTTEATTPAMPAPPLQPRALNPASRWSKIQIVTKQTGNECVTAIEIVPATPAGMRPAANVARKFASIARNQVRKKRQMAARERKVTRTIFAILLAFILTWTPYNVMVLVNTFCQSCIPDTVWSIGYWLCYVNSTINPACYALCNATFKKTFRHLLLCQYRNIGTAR
# Procedure, shortened: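 Material: HEK293 cells with M4 receptor and GIRK channels; Times: cells overnight at 37 °C, BTC-AM loading 1 h, reads 2 min total; Technique: kinetic BTC-AM fluorescence sampled at 1 Hz, 10 s pre-addition baseline; Read-out basis: slope over 15–24 s of trace normalized to starting intensity; Controls: carbachol positive, DMSO negative.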
# [8] = inhibitors of larval lipid processing in zebrafish, primary screen, whole organism, PED6 fluorescence, gall bladder and intestine (AID 686;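 active = a full or partial loss of lipid-probe fluorescence in the fish gall bladder, intestine or both, judged by eye; inactive = no fluorescence loss, or compound toxic to the fish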;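 also: larvae 5 to 7 days old with five fish per well; signal comes from phospholipase A2 cleavage of quenched PED6 carried via bile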); conditions: Zebrafish larvae PED6 lipid processing, fluorescence scoring; screened at 20 µM (by protocol)
# Procedure, shortened: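 Incubation: overnight exposure of larvae to compound plus PED6 / Test system: live zebrafish larvae aged 5-7 days, whole organism / Amount: 5 larvae per well / Read-out basis: visual per-well fluorescence inhibition score / Signal: visual fluorescence microscopy scoring of gall bladder, gut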
# [9] = loss of swimming-algae plug formation – whole organism, Chlamydomonas reinhardtii, WT vs cilia-less mutant, absorbance, 96-well, primary screen (AID 463189;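 active = inhibition at or above 50% relative to wild type and mutant plate controls; inactive = inhibition below 50%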;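 also: 0% = wild type cc124 cells in DMSO and 100% = ciliumless bld1 mutant cells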); conditions: Chlamydomonas reinhardtii gravitaxis, OD600 absorbance, 2 days; at 10 µM; stronger effect = higher value
# [10] = measured here: cell density z-score
# [11] = measured here: nuclear c-Myc green intensity z-score
# [12] = measured here: nuclear pErk red intensity z-score, stronger effect = higher value
SMILES,cell count [1],inhibition [1],inhibition [2],nuclei count [2],"z-score [3, 10]","z-score [3, 11]","z-score [3, 12]",inhibition [4],fluorescence slope [5],NADPH fluorescence slope [6],fluorescence slope [7],outcome [8],inhibition [9]
CC(=O)NC(=O)Nc1sc(=S)n(C)c1C,329,-4.5% (inactive),-21.6% (inactive),71.6%,0.847,-2.04,0.71,9.82% (inactive),-0.515 (inactive),4.8e-06 (inactive),0.00528 (inactive),inactive,30.1% (inactive)
Oc1oc(-c2ccco2)nc1C=Nc1cccc(Cl)c1,562,5.6% (inactive),-19% (inactive),131%,-0.184,-1.01,0.105,-12.6% (inactive),-0.449 (inactive),-0.000133 (inactive),0.00392 (inactive),inactive,-1.6% (inactive)
COc1ccc(OC)c(C2C(C(=O)c3sc(C)nc3C)=C(O)C(=O)N2CCN2CCOCC2)c1 (stereo unspecified),369,2.2% (inactive),35.1% (inactive),148%,-0.927,-0.477,2.22,-4.78% (inactive),-0.46 (inactive),-0.000134 (inactive),0.00498 (inactive),inactive,14.2% (inactive)
C=CCOc1ccc(/C(O)=C2/C(=O)C(=O)N(CCCN3CCOCC3)C2c2ccccc2)cc1 (stereo unspecified),400,-4.5% (inactive),-152% (inactive),142%,0.832,-1.64,0.377,7.73% (inactive),-0.44 (inactive),-0.000122 (inactive),0.00439 (inactive),inactive,3.35% (inactive)
N#Cc1cc(Oc2cccc3cccnc23)c(-n2nnc3ccccc32)cc1C#N,527,-0.1% (inactive),-156% (inactive),145%,2.59,-0.877,-1.07,6.04% (inactive),-0.438 (inactive),-2.5e-05 (inactive),0.0061 (inactive),inactive,25.9% (inactive)
Oc1ccc2ccccc2c1C=NC12CN3CCN(CN(C3)C1)C2,349,-5.7% (inactive),-45.1% (inactive),163%,-0.271,0.531,0.781,-2.59% (inactive),-0.436 (inactive),-0.000124 (inactive),0.00489 (inactive),inactive,1.64% (inactive)
CC(=O)C1=C(O)C(=O)N(c2ccc(S(N)(=O)=O)cc2)C1c1ccccc1F (stereo unspecified),382,-5.4% (inactive),14.5% (inactive),138%,-0.839,-1.6,0.715,11.9% (inactive),-0.476 (inactive),-0.000111 (inactive),0.00408 (inactive),inactive,-4.73% (inactive)
CCc1[nH]c(=O)c(C#N)c2c1CCCC2,388,-8.1% (inactive),-57.4% (inactive),173%,-0.973,0.856,2.79,-12.6% (inactive),-0.495 (inactive),-0.000126 (inactive),0.00393 (inactive),inactive,26.8% (inactive)
Cc1sc(-n2c(C)ccc2C)c(C#N)c1C,411,-2% (inactive),-11.7% (inactive),144%,-1.09,-0.0847,1.07,7.73% (inactive),-0.505 (inactive),-9.6e-05 (inactive),0.00469 (inactive),inactive,-3.1% (inactive)
COc1ccc(C(=O)OC(C)CN2CCN(C)CC2)cc1OC (stereo unspecified),386,2.6% (inactive),-35.7% (inactive),154%,-1.91,0.605,1.37,-11% (inactive),-0.446 (inactive),-9.4e-05 (inactive),0.00501 (inactive),inactive,21.4% (inactive)
CCCCOC(=O)c1ccc(NC(=O)CSc2nncn2C)cc1,507,-8.4% (inactive),-82.5% (inactive),168%,-0.268,-0.273,0.565,-0.624% (inactive),-0.456 (inactive),-6.8e-05 (inactive),0.00538 (inactive),inactive,5.5% (inactive)
Brc1ccc(-c2cnnc(N3CCCC3)n2)cc1,399,-2.1% (inactive),-57.7% (inactive),130%,-1.38,0.891,-0.195,-0.608% (inactive),-0.415 (inactive),-1.2e-05 (inactive),0.005 (inactive),inactive,42.9% (inactive)
